# Screening data as filed in PubChem BioAssay.
# proKLK7 act: proKLK7 zymogen activators, primary screen, biochemical, fluorescence intensity; Kallikrein-7 (Homo sapiens), P49862; purified proKLK7, EDANS-DABCYL substrate fluorescence; 100% is mature enzyme control, 0% vehicle; activation, % at 7 µM; 0.9% of 370,000 active;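 active = activation above the mean of all tested compounds plus 3 SD, computed per campaign excluding outliers beyond control limits, cut at about 13% in these data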
# Target sequence (P49862 whole entry, looked up): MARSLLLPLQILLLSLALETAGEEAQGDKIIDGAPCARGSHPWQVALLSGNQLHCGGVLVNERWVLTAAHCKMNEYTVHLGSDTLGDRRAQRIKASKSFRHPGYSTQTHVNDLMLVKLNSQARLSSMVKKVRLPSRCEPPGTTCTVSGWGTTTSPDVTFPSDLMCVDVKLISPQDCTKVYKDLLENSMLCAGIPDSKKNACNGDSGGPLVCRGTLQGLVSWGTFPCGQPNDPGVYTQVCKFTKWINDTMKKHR
# CRFBP-R2 block: antagonists of CRF-BP/CRF-R2 complex, primary screen, cell-based, HEK293, calcium dye fluorescence, uHTS | inhibition, % at 11.8 µM | AID 588475, 2011 | 0.59% of 350,000 active | CRF-induced calcium fluorescence;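 active = inhibition of the ligand-induced calcium signal above about 50% at the single tested concentration, limit read from the data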
# Tn7 DDE FP: inhibitors of Tn7 peptide binding to fibrin DD(E), primary screen, biochemical, fluorescence polarization, human fibrin, Tn7 probe | FP displacement of FITC-Tn7 peptide from fibrin DD(E); 0% = median of compound wells per plate | inhibition, % at 8.3 µM | AID 720508, 2013 | 0.13% of 370,000 active;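 active = inhibition above the mean of compounds falling within the control limits plus 3 SD of them, cut at about 14% in these data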;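 also: 0% = plate median of compound wells and 100% = 10 µM Aha-Tn7 peptide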
#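 Assay system: human fibrin DD(E). Input: DD(E) 2 µM final. Medium: Tris buffer with calcium and detergent, pH 7.8. Compound dosing: single point at 8.3 µM. Timing: 10 min plus 3 h, room temperature. Technique: fluorescence polarization of the labelled Tn7 tracer. Read-out: percent inhibition. Replicates: singlicate testing.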
# Tn6 DDE FP: inhibitors of Tn6 peptide binding to fibrin DD(E), primary screen, biochemical, fluorescence polarization, human fibrin, Tn6 probe | Fibrinogen beta chain (Homo sapiens), P02675 | Fibrin DD(E) TRITC-Tn6 fluorescence polarization displacement | inhibition, % at 8.3 µM | 0.21% of 370,000 active;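 active = inhibition above a per-campaign cutoff: mean of compounds within control limits plus 3 SD, cut at about 15% in these data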;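 also: 0% = median of all compound wells on the plate and 100% = blocking peptide control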
# CendR NRP1 mod: modulators of CendR peptide binding to NRP-1, primary screen, biochemical, fluorescence polarization, uHTS; 0.85% of 360,000 active; AID 602438, 2012; inhibition, % at 25 µM; FAM-RPARPAR peptide binding to NRP-1;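 active = inhibition or corrected inhibition above about 18%, plus a signal ratio from 0.5 to 1.5, limit read from the data, passing the limit was not always enough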
# CRFBP-R2 agonist: agonists of CRF-BP/CRF-R2 complex, primary screen, cell-based, HEK293, calcium dye fluorescence, uHTS; CRF-binding protein / CRF receptor 2 complex (human); 0.46% of 350,000 active; calcium dye fluorescence (FLIPR); percent of saturating CRF peptide response; activation, % at 13.2 µM;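 active = activation of at least 50%, plus an integration ratio under a set limit after plate pattern correction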;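 also: plate controls were neutral control wells without compound for no effect and CRF at EC100 for full effect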
# * = called active by the depositor; i = inactive; · = not tested or not shown; + = active, no number. Only some compounds are listed: those with a hit (about 2.9% of all), similar ones and a draw of the others.
SMILES,proKLK7 act,CRFBP-R2 block,Tn7 DDE FP,Tn6 DDE FP,CendR NRP1 mod,CRFBP-R2 agonist
COc1ccc(C(NC(=O)c2ccc(=O)[nH]c2)C(=O)Nc2ccc(C(C)C)cc2)cc1 (stereo not drawn),-0.5,-26.4,-5.1,5.3,8.7,57.8*
Cn1c(=O)c(C#N)c(-c2ccc(F)cc2)c2cc(C(=O)c3cc(Cl)cc(Cl)c3O)cnc21,0.4,52.6*,2.6,0.8,-1.5,31.4
Cc1ccc(OCC(=O)NC(=S)Nc2ccccn2)c(Br)c1,-0.2,3.6,4.7,2.1,6.1,4.1
CCOC(=O)c1c(NC(=O)COC(=O)Cn2cnc3ccccc32)sc2c1CCC(C)C2 (stereo not drawn),0.1,-10.6,-14.1,-0.7,33.3*,3.0
CC1CCC2(CCC(=O)N2CCCOC(=O)NC(C)(C)C)CC1 (stereo not drawn),-0.5,·,3.6,-3.5,·,·
Cc1c(CC(=O)NCCC(C)C)c(=O)oc2cc3c(cc12)CCC(C)(C)O3,-4.0,-1.9,0.0,-6.7,-6.3,-0.8
COc1ccc(NC2CCCN(C(=O)c3cccc(C)n3)C2)cc1OC (stereo not drawn),0.8,102.7*,-2.3,-2.9,1.9,0.5
Cc1ccccc1C(=O)N[C@H](C(=O)N1CCC[C@H]1C(=O)NCc1ccccc1)c1ccccc1,-0.1,·,-5.8,7.0,·,·
COCCn1c(SCc2nnc(-c3ccccc3)o2)nc2sc3c(c2c1=O)CCC3,0.5,54.8*,2.2,1.1,-10.4,1.1
COc1ccc(/C=C/S(=O)(=O)NCc2ccc(F)cc2)c(CNC(=O)OC(C)(C)C)c1,-0.4,·,2.2,-2.6,·,·
COP1(=O)CCOCC[C@H](CC(C)C)NC(=O)[C@H](CC(C)C)N1 (stereo partly drawn),·,·,8.1,4.5,·,·
O=C(COC(=O)CC1c2ccccc2CCN1S(=O)(=O)c1ccc(F)cc1)Nc1ccccc1 (stereo not drawn),0.4,57.5*,-1.1,-0.3,-2.3,7.3
CCOC(=O)Nc1ccc2c(c1)[C@@]1(CC(=O)N(CC(C)C)C1c1ccccc1)C(=O)N2C (stereo partly drawn),-0.1,·,5.7,-6.2,·,·
CCN1CCN(C2=CC3=CC(=C(C#N)C#N)CCC3CC2)CC1 (stereo not drawn),·,i,·,·,132.9,500.2*
CC1CCCC(NC(=O)CCC(=O)c2ccc(F)cc2)C1C (stereo not drawn),0.3,6.0,7.8,-0.6,26.5*,-5.4
c1ccc2c(c1)OCCOCCOCCOCCOc1ccccc1OCCOCCOCCO2,0.1,50.2*,2.4,-5.0,-1.0,0.6
COCCCNc1c2c3c(cccc3[nH]c1=O)C(=O)c1ccccc1-2,11.0,-192.1,5.8,85.8*,144.7,203.9*
CCCN(CC(=O)Nc1cc(C)on1)CC(=O)Nc1ccc(F)c(F)c1F,0.1,-33.1,-2.1,5.1,22.6*,2.9
S=C(Nc1ccc(Br)cc1)OCCN1CCCC12CCC(c1ccccc1)CC2 (stereo not drawn),·,·,0.1,1.0,·,·
COc1cc(/C=C2\SC(=S)N(NS(=O)(=O)c3ccc(C)cc3)C2=O)cc(OC)c1OC,0.3,55.4*,-4.3,-6.8,-9.5,0.7
COc1cc(NC(=O)NC2CCCCN(Cc3cccc(Cl)c3)C2=O)cc(OC)c1 (stereo not drawn),0.0,·,-2.9,-3.2,·,·
Nc1sc2c(c1C(=O)NCCc1ccccc1)CCC2,1.0,-1.4,3.3,-4.0,-35.8,2.6
CC(Nc1cccc2ccccc12)C(=O)N/N=C/c1ccccn1 (stereo not drawn),-0.2,-12.3,0.7,3.5,39.7*,4.2
CCc1ccc(C(C)NC(=S)NC2CCCCC2)cc1 (stereo not drawn),·,71.1*,·,·,6.0,4.7
COc1ccccc1CNC(=O)NNC(=O)CCn1nc(C)c([N+](=O)[O-])c1C,-0.6,·,-3.2,-3.1,·,·
Cc1cccc(N2C(=O)c3ccc(C(=O)Nc4ccccn4)cc3C2=O)c1,-0.8,-2.7,7.4,0.7,-12.1,-0.2
O=C(NCCCN1CCCCCC1)c1ccc(CS(=O)(=O)Cc2ccccc2F)o1,-0.8,-0.6,-5.9,-0.4,29.5*,0.3
